# Tested on: patients with advanced solid tumors
# Assay: Toxicity by grade
# Type: in vivo, human
# Method in brief: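 Adverse events were tabulated descriptively as maximum grade in three groups: the chemotherapy-only lead-in cycle, the first veliparib-containing cycle, and all cycles. CBC and serum chemistry including liver function tests were drawn weekly during cycles 1–2, then at the start of every cycle. Veliparib was oral, twice daily on days 1–7; carboplatin/paclitaxel were IV every 21 days.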
# [1] = first cycle including veliparib with carboplatin and paclitaxel, n=73
# [2] = veliparib with carboplatin and paclitaxel
smiles,measurement,setting,value
C[C@]1(c2nc3c(C(N)=O)cccc3[nH]2)CCCN1 [veliparib],"Fever, Grade 4",[1],0 number of patients (%)
same,"Flu like symptoms, Any Grade",[1],1 (1) number of patients (%)
same,"Flu like symptoms, Grade 1",[1],1 (1) number of patients (%)
same,"Flu like symptoms, Grade 2",[1],0 number of patients (%)
same,"Flu like symptoms, Grade 3",[1],0 number of patients (%)
same,"Flu like symptoms, Grade 4",[1],0 number of patients (%)
same,"Flushing, Any Grade",[1],2 (3) number of patients (%)
same,"Flushing, Grade 1",[1],2 (3) number of patients (%)
same,"Flushing, Grade 2",[1],0 number of patients (%)
same,"Flushing, Grade 3",[1],0 number of patients (%)
same,"Flushing, Grade 4",[1],0 number of patients (%)
same,"Headache, Any Grade",[1],3 (4) number of patients (%)
same,"Headache, Grade 1",[1],3 (4) number of patients (%)
same,"Headache, Grade 2",[1],0 number of patients (%)
same,"Headache, Grade 3",[1],0 number of patients (%)
same,"Headache, Grade 4",[1],0 number of patients (%)
same,"Hiccups, Any Grade",[1],1 (1) number of patients (%)
same,"Hiccups, Grade 1",[1],1 (1) number of patients (%)
same,"Hiccups, Grade 2",[1],0 number of patients (%)
same,"Hiccups, Grade 3",[1],0 number of patients (%)
same,"Hiccups, Grade 4",[1],0 number of patients (%)
same,"Hypoalbuminemia, Any Grade",[1],3 (4) number of patients (%)
same,"Hypoalbuminemia, Grade 1",[1],1 (1) number of patients (%)
same,"Hypoalbuminemia, Grade 2",[1],2 (3) number of patients (%)
same,"Hypoalbuminemia, Grade 3",[1],0 number of patients (%)
same,"Hypoalbuminemia, Grade 4",[1],0 number of patients (%)
same,"Hypocalcemia, Any Grade",[1],2 (3) number of patients (%)
same,"Hypocalcemia, Grade 1",[1],0 number of patients (%)
same,"Hypocalcemia, Grade 2",[1],1 (1) number of patients (%)
same,"Hypocalcemia, Grade 3",[1],1 (1) number of patients (%)
same,"Hypocalcemia, Grade 4",[1],0 number of patients (%)
same,"Hypomagnesemia, Any Grade",[1],1 (1) number of patients (%)
same,"Hypomagnesemia, Grade 1",[1],0 number of patients (%)
same,"Hypomagnesemia, Grade 2",[1],1 (1) number of patients (%)
same,"Hypomagnesemia, Grade 3",[1],0 number of patients (%)
same,"Hypomagnesemia, Grade 4",[1],0 number of patients (%)
same,"Hyponatremia, Any Grade",[1],5 (7) number of patients (%)
same,"Hyponatremia, Grade 1",[1],3 (4) number of patients (%)
same,"Hyponatremia, Grade 2",[1],0 number of patients (%)
same,"Hyponatremia, Grade 3",[1],1 (1) number of patients (%)
same,"Hyponatremia, Grade 4",[1],1 (1) number of patients (%)
same,"Hypophosphatemia, Any Grade",[1],1 (1) number of patients (%)
same,"Hypophosphatemia, Grade 1",[1],0 number of patients (%)
same,"Hypophosphatemia, Grade 2",[1],0 number of patients (%)
same,"Hypophosphatemia, Grade 3",[1],1 (1) number of patients (%)
same,"Hypophosphatemia, Grade 4",[1],0 number of patients (%)
same,"Insomnia, Any Grade",[1],1 (1) number of patients (%)
same,"Insomnia, Grade 1",[1],1 (1) number of patients (%)
same,"Insomnia, Grade 2",[1],0 number of patients (%)
same,"Insomnia, Grade 3",[1],0 number of patients (%)
same,"Insomnia, Grade 4",[1],0 number of patients (%)
same,"Lymphocyte count decreased, Any Grade",[1],14 (19) number of patients (%)
same,"Lymphocyte count decreased, Grade 1",[1],2 (3) number of patients (%)
same,"Lymphocyte count decreased, Grade 2",[1],8 (11) number of patients (%)
same,"Lymphocyte count decreased, Grade 3",[1],3 (4) number of patients (%)
same,"Lymphocyte count decreased, Grade 4",[1],1 (1) number of patients (%)
same,"Mucositis oropharyngeal, Any Grade",[1],3 (4) number of patients (%)
same,"Mucositis oropharyngeal, Grade 1",[1],3 (4) number of patients (%)
same,"Mucositis oropharyngeal, Grade 2",[1],0 number of patients (%)
same,"Mucositis oropharyngeal, Grade 3",[1],0 number of patients (%)
same,"Mucositis oropharyngeal, Grade 4",[1],0 number of patients (%)
same,"Muscle weakness, Grade 1",[1],1(1) number of patients (%)
same,"Muscle weakness, Grade 2",[1],1 (1) number of patients (%)
same,"Muscle weakness, Grade 3",[1],0 number of patients (%)
same,"Muscle weakness, Grade 4",[1],0 number of patients (%)
same,"Myalgia, Any Grade",[1],8 (11) number of patients (%)
same,"Myalgia, Grade 1",[1],6 (8) number of patients (%)
same,"Myalgia, Grade 2",[1],2 (3) number of patients (%)
same,"Myalgia, Grade 3",[1],0 number of patients (%)
same,"Myalgia, Grade 4",[1],0 number of patients (%)
same,"Nausea, Any Grade",[1],28 (38) number of patients (%)
same,"Nausea, Grade 1",[1],22 (30) number of patients (%)
same,"Nausea, Grade 2",[1],5 (7) number of patients (%)
same,"Nausea, Grade 3",[1],1 (1) number of patients (%)
same,"Nausea, Grade 4",[1],0 number of patients (%)
same,"Neutrophil count decreased, Any Grade",[1],42 (57) number of patients (%)
same,"Neutrophil count decreased, Grade 1",[1],1 (1) number of patients (%)
same,"Neutrophil count decreased, Grade 2",[1],4 (5) number of patients (%)
same,"Neutrophil count decreased, Grade 3",[1],14 (19) number of patients (%)
same,"Neutrophil count decreased, Grade 4",[1],23 (31) number of patients (%)
same,"Non-cardiac chest pain, Any Grade",[1],1 (1) number of patients (%)
same,"Non-cardiac chest pain, Grade 1",[1],1 (1) number of patients (%)
same,"Non-cardiac chest pain, Grade 2",[1],0 number of patients (%)
same,"Non-cardiac chest pain, Grade 3",[1],0 number of patients (%)
same,"Non-cardiac chest pain, Grade 4",[1],0 number of patients (%)
same,"Paresthesia, Any Grade",[1],1 (1) number of patients (%)
same,"Paresthesia, Grade 1",[1],1 (1) number of patients (%)
same,"Paresthesia, Grade 2",[1],0 number of patients (%)
same,"Paresthesia, Grade 3",[1],0 number of patients (%)
same,"Paresthesia, Grade 4",[1],0 number of patients (%)
same,"Peripheral sensory neuropathy, Any Grade",[1],7 (10) number of patients (%)
same,"Peripheral sensory neuropathy, Grade 1",[1],7 (10) number of patients (%)
same,"Peripheral sensory neuropathy, Grade 2",[1],0 number of patients (%)
same,"Peripheral sensory neuropathy, Grade 3",[1],0 number of patients (%)
same,"Peripheral sensory neuropathy, Grade 4",[1],0 number of patients (%)
same,"Platelet count decreased, Any Grade",[1],13 (18) number of patients (%)
same,"Platelet count decreased, Grade 1",[1],7 (10) number of patients (%)
same,"Platelet count decreased, Grade 2",[1],2 (3) number of patients (%)
same,"Platelet count decreased, Grade 3",[1],4 (5) number of patients (%)
same,"Platelet count decreased, Grade 4",[1],0 number of patients (%)
same,"Presyncope, Any Grade",[1],1 (1) number of patients (%)
same,"Presyncope, Grade 1",[1],0 number of patients (%)
same,"Presyncope, Grade 2",[1],0 number of patients (%)
same,"Presyncope, Grade 3",[1],1 (1) number of patients (%)
same,"Presyncope, Grade 4",[1],0 number of patients (%)
same,"Pruritus, Any Grade",[1],3 (4) number of patients (%)
same,"Pruritus, Grade 1",[1],3 (4) number of patients (%)
same,"Pruritus, Grade 2",[1],0 number of patients (%)
same,"Pruritus, Grade 3",[1],0 number of patients (%)
same,"Pruritus, Grade 4",[1],0 number of patients (%)
same,"Purpura, Any Grade",[1],1 (1) number of patients (%)
same,"Purpura, Grade 1",[1],1 (1) number of patients (%)
same,"Purpura, Grade 2",[1],0 number of patients (%)
same,"Purpura, Grade 3",[1],0 number of patients (%)
same,"Purpura, Grade 4",[1],0 number of patients (%)
same,"Rash maculopapular, Any Grade",[1],2 (3) number of patients (%)
same,"Rash maculopapular, Grade 1",[1],2 (3) number of patients (%)
same,"Rash maculopapular, Grade 2",[1],0 number of patients (%)
same,"Rash maculopapular, Grade 3",[1],0 number of patients (%)
same,"Rash maculopapular, Grade 4",[1],0 number of patients (%)
same,"Sepsis, Any Grade",[1],2 (3) number of patients (%)
same,"Sepsis, Grade 1",[1],0 number of patients (%)
same,"Sepsis, Grade 2",[1],0 number of patients (%)
same,"Sepsis, Grade 3",[1],0 number of patients (%)
same,"Sepsis, Grade 4",[1],2 (3) number of patients (%)
same,"Sinus disorder, Any Grade",[1],1 (1) number of patients (%)
same,"Sinus disorder, Grade 1",[1],1 (1) number of patients (%)
same,"Sinus disorder, Grade 2",[1],0 number of patients (%)
same,"Sinus disorder, Grade 3",[1],0 number of patients (%)
same,"Sinus disorder, Grade 4",[1],0 number of patients (%)
same,"Tremor, Any Grade",[1],1 (1) number of patients (%)
same,"Tremor, Grade 1",[1],1 (1) number of patients (%)
same,"Tremor, Grade 2",[1],0 number of patients (%)
same,"Tremor, Grade 3",[1],0 number of patients (%)
same,"Tremor, Grade 4",[1],0 number of patients (%)
same,"Upper respiratory infection, Any Grade",[1],1 (1) number of patients (%)
same,"Upper respiratory infection, Grade 1",[1],0 number of patients (%)
same,"Upper respiratory infection, Grade 2",[1],1 (1) number of patients (%)
same,"Upper respiratory infection, Grade 3",[1],0 number of patients (%)
same,"Upper respiratory infection, Grade 4",[1],0 number of patients (%)
same,"Vomiting, Any Grade",[1],9 (12) number of patients (%)
same,"Vomiting, Grade 1",[1],7 (10) number of patients (%)
same,"Vomiting, Grade 2",[1],2 (3) number of patients (%)
same,"Vomiting, Grade 3",[1],0 number of patients (%)
same,"Vomiting, Grade 4",[1],0 number of patients (%)
same,"Weight loss, Any Grade",[1],2 (3) number of patients (%)
same,"Weight loss, Grade 1",[1],2 (3) number of patients (%)
same,"Weight loss, Grade 2",[1],0 number of patients (%)
same,"Weight loss, Grade 3",[1],0 number of patients (%)
same,"Weight loss, Grade 4",[1],0 number of patients (%)
same,"White blood cell decreased, Any Grade",[1],40 (55) number of patients (%)
same,"White blood cell decreased, Grade 1",[1],6 (8) number of patients (%)
same,"White blood cell decreased, Grade 2",[1],14 (19) number of patients (%)
same,"White blood cell decreased, Grade 3",[1],17 (23) number of patients (%)
same,"White blood cell decreased, Grade 4",[1],3 (4) number of patients (%)
same,Febrile neutropenia or grade 3-4 neutropenia lasting more than 7 days,total across the dose levels,7 patients
same,"neutropenia highest grade 3, DLT assessment period",[2],19%
same,"neutropenia highest grade 4, DLT assessment period",[2],31%
same,"neutropenia, frequency during the DLT assessment period",[2],57%

# From article PMC7825275 (Cancer chemotherapy and pharmacology, 2019)
